Results published in PubChem BioAssay AID1325 (NMMLSC, 2008).
The whole screen tested about 190,000 compounds, of which about 200 (0.11%) were called active. The list comes from a sample in which actives are over-represented; it also holds similar structures and randomly drawn compounds. A number with no mark means an inactive call.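 Rule for the calls: active = inhibition above 80%; inactive = the rest.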

target: Broad substrate specificity ATP-binding cassette transporter ABCG2 (Homo sapiens) (UniProt Q9UNQ0); assay: blockers of JC-1 export by ABCG2 – multiplex with ABCB1, IgMXP3 cells, flow cytometry, primary screen (AID 1325); settings: JC-1 efflux, at 6.6 µM, active compounds read high;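 note: 0% = DMSO and 100% = nicardipine control wells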
Procedure, shortened: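 Times: 10 min at 25 °C | Test system: Two drug-resistant human cell lines, ABCG2 and ABCB1 | Quantity: 3 million cells/mL final, two lines in 1:1 ratio | Signal: Flow cytometry, 530 nm JC-1 signal | Dosing: Compound at 6.6 µM | Controls: Nicardipine and DMSO wells | Reagent: JC-1 as fluorescent efflux pump substrate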

Chain of Broad substrate specificity ATP-binding cassette transporter ABCG2 (Homo sapiens) (Q9UNQ0 whole entry, looked up): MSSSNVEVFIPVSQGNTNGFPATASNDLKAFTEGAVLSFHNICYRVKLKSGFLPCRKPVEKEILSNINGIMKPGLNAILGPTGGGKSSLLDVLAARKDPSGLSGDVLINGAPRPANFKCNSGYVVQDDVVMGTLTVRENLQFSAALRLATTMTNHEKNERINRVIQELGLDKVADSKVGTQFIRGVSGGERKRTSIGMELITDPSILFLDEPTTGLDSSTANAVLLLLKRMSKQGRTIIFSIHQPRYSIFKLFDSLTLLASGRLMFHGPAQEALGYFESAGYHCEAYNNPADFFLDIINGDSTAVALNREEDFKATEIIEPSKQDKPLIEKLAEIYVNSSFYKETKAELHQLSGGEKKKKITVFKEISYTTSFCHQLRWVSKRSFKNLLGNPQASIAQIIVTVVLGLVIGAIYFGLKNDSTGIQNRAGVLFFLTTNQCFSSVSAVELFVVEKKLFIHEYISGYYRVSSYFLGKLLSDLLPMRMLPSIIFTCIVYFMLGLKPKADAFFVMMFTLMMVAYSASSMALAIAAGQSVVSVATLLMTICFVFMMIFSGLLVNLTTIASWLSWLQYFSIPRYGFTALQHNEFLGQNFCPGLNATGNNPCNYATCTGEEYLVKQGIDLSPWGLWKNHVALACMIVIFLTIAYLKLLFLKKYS

| Structure (SMILES) | inhibition |
| --- | --- |
| COc1cccc(C2CC(c3ccccc3)=NN2S(=O)(=O)c2ccccc2)c1OC (centres undefined) | 5.72% |
| O=C(N/N=C/c1cc([N+](=O)[O-])ccc1O)/C(=C\c1cccs1)NC(=O)c1ccccc1 | -3.14% |
| O=C(NCc1ccccn1)c1cc(Br)ccc1Cl | 2.2% |
| CCOC(=O)c1sc(/N=C/C2=C(O)CC(C)(C)CC2=O)c(C(=O)OCC)c1C | 3.82% |
| CCN1CCN(C(=O)CCN2C(=O)c3ccccc3C2=O)CC1 | 12.2% |
| Cc1ccc2c(CC(=O)NCc3cccs3)coc2c1 | 9.43% |
| Cc1ccc2sc(NNC(=O)c3ccc4c(c3)OCCO4)nc2c1C | 0% |
| CC(CCn1cccn1)NC(=O)CCc1nnc(CCc2ccccc2)o1 (centres undefined) | -0.02% |
| N#CC1(C#N)C(C(=O)C23CC4CC(CC(C4)C2)C3)C12CCOCC2 (centres undefined) | -1.02% |
| COc1cccc(NC(=O)c2ccc(Cn3cc([N+](=O)[O-])cn3)o2)c1 | 89.2% (active) |
| COc1ccc(C2(CNC(=O)Cc3ccc(OC)c(OC)c3)CCCC2)cc1 | 2.77% |
| CCOc1ccc(-n2cnnn2)cc1S(=O)(=O)N1CCC(C)CC1C (centres undefined) | 0.53% |
| CCCC(=O)NC(=S)Nc1ccc(CN2CCOCC2)cc1 | 1.31% |
| Cc1nnsc1C(=O)Nc1cccc(Cl)c1C | 10.7% |
| Cn1c(CCC(=O)OCC(=O)NCc2ccccc2Cl)nc(=O)c2ccccc21 | 1.08% |
| Cc1nc2nc[nH]n2c(=O)c1C/C=C/c1ccccc1 | 0.18% |
| O=C(/C=C/c1cccc([N+](=O)[O-])c1)NCCSCc1ccco1 | 51.1% |
| O=C(NCCCN1CCOCC1)c1ccc([N+](=O)[O-])cc1[N+](=O)[O-] | 1.56% |
| CC(C)n1c(-c2ccncc2)n[nH]c1=S | 0.69% |
| O=C(CCCOc1ccc(Cl)cc1Cl)NNC(=O)C1CCC1 | 8.42% |

| Structure (SMILES) | inhibition |
| --- | --- |
| O=c1c(-c2ccccc2)coc2cc(O)ccc12 | 2.5% |
| COCCCNC(=O)/C=C/c1ccc(OCc2c(F)cccc2Cl)cc1 | 3.58% |
| CN(C)c1ccc2c(=O)[nH][nH]c(=O)c2c1 | 2.2% |
| CN(C)c1nnnn1-c1ccc(Cl)cc1 | 1.39% |
| O=C(O/N=C(/c1ccccc1)c1ccncc1)c1ccccc1[N+](=O)[O-] | 4.1% |
| CN(/C(=N/S(=O)(=O)c1cccs1)c1ccccc1)c1ccc(O)cc1 | 0.46% |
| S=C(c1ccc(-c2ccccc2)o1)N1CCCCC1 | 1.68% |
| Cc1ccc(O)c(NC(=S)NC(=O)COc2ccc(Br)cc2)c1 | 3.88% |
| CCn1nc(C)c(/C=N/NC(=O)Cc2ccc(Cl)cc2)c1C | 9.46% |
| O=C(CC(=O)N/N=C\c1ccc(F)cc1)NCCc1ccccc1 | 1.18% |
| O=C(NNC1=NCCC1)c1cccc(S(=O)(=O)N2CCCCC2)c1 | -6.82% |
| Cc1ccc(NS(=O)(=O)c2cccs2)cc1S(=O)(=O)N1CCCCCC1 | 0.74% |
| CC(C)(C)n1nc2c(c1NC(=O)c1cc3ccccc3o1)CSC2 | 0.23% |
| CC(C)CCN1C(=O)c2ccc(C(=O)Nc3cccc(S(N)(=O)=O)c3)cc2C1=O | -4.62% |
| COc1cc(NC(=O)c2cccnc2SC)cc(OC)c1 | 11.7% |
| O=C(COc1ccc(S(=O)(=O)N2CCCCC2)cc1)NCc1ccccn1 | 1.47% |
| Cc1cc(C(=O)N/N=C\C(Br)=C\c2ccccc2)c(C)o1 | 2.48% |
| CCn1nc(C)cc1C(=O)N1CCCC(C(=O)c2cccc(OC)c2)C1 (centres undefined) | -0.58% |
| COc1ccc(Cl)cc1NC(=O)CNc1ccccc1F | 28.9% |
| COc1ccccc1NC(=O)c1c(Br)cnn1C | 9.25% |

| Structure (SMILES) | inhibition |
| --- | --- |
| Cc1c(Br)c([N+](=O)[O-])nn1CC(=O)N1CCN(Cc2ccccc2)CC1 | 2.55% |
| O=C(Nc1ccc(C(=O)O)cc1)/C(=C/c1ccc([N+](=O)[O-])cc1)NC(=O)c1ccccc1 | 2.36% |
| CCC1CCCCN1C(=S)Nc1ccc(SC(F)F)cc1 (centres undefined) | 0% |
| CC1(C)CC(=O)c2c(n(S(=O)(=O)c3ccccc3)c3ccc(NS(=O)(=O)c4ccccc4)cc23)C1 | -0.92% |
| C=CCn1c(-c2sc(-c3ccccc3)nc2C)n[nH]c1=S | 1.76% |
| COCCNC(=O)CCCn1c(=O)c2ccccc2n(Cc2cccc([N+](=O)[O-])c2)c1=O | 3.38% |
| CCc1ccc(NC(=O)c2ccc(Cn3cc([N+](=O)[O-])cn3)cc2)cc1 | 1.22% |
| COc1ccc(C)cc1NC(=O)Nc1ccccc1SC | 13.2% |
| COc1ccc(OCCNS(=O)(=O)Cc2ccccc2)cc1 | 2.18% |
| C=CCC1(CC=C)CCCN1C(=O)CC1C(=O)NCCN1Cc1ccccc1OC (centres undefined) | 4.22% |
| Cc1ccc2nc(SCc3cn4c(C)cc(C)nc4n3)[nH]c2c1 | 7.53% |
| COc1ccc(C)cc1NC(=S)Nc1ccccc1SC | 0.21% |
| COc1ccc(C(=O)COC(=O)c2nn(C)c(=O)c3ccccc23)c(OC)c1 | 8.17% |
| O=C(Cn1cc(C(F)(F)F)ccc1=O)N/N=C/c1ccc(Cl)cc1Cl | -1.56% |
| C=CCc1cccc2cc(C(=O)Nc3ccc(NC(C)=O)cc3)c(=O)oc12 | 0.59% |
| Cc1ccc(NC(=O)C2(N3CCC3=O)CCCCC2)cc1 | 0.01% |
| O=C(NNC(=S)Nc1ccc(Br)cc1Cl)c1ccco1 | -9.07% |
| Cc1ccc(C(=O)COC(=O)c2cccc(N3C(=O)c4c(C)nc5ccccc5c4C3=O)c2)cc1C | 15.3% |
| CCCCc1ccc(S(N)(=O)=O)cc1 | 3.23% |
